For assay [1], the target named is T1, Adenosine receptor A2b (Homo sapiens, UniProt P29275).
T1 sequence (P29275 whole entry): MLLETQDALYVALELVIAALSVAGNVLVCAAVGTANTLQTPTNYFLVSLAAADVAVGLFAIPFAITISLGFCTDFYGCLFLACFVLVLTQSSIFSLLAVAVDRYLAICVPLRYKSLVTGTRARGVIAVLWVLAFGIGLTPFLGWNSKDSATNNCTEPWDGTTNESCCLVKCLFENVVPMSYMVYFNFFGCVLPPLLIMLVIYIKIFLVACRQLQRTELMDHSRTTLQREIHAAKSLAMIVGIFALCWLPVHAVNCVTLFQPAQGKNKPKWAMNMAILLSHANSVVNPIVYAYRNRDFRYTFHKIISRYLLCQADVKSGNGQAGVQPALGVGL
The assay can be described thus: Displacement of [3H]DPCPX from human Adenosine A2B receptor expressed in HEK293 cells; range 67-141. In kind it is cell-based. In a few lines: (§1)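 Competition binding on membranes of HEK-293 cells carrying recombinant human A2B receptor. Incubation 60 min at 25 °C in 50 mM Tris HCl pH 7.4 with 10 mM MgCl2, 1 mM EDTA, 0.1 mM benzamidine and 2 IU/mL adenosine deaminase. Radioligand 40 nM [3H]DPCPX, at least six to eight test concentrations. NECA defined nonspecific binding. Bound ligand separated on glass-fibre filters and counted; n = 3-6.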

For assay [2], the target named is T2, Adenosine receptor A1 (Homo sapiens, UniProt P30542).
T2 sequence (P30542 whole entry): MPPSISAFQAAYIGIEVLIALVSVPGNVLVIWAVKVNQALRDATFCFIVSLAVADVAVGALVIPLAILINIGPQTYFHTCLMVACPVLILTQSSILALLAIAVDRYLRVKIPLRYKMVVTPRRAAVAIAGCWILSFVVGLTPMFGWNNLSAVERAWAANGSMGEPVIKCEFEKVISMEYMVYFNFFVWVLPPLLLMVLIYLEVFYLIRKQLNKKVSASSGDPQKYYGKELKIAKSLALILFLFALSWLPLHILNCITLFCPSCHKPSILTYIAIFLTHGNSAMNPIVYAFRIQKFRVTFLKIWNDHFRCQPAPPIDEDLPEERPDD
Put plainly: Displacement of [3H]DPCPX from human Adenosine A1 receptor expressed in CHO cells; range […]. In kind it is cell-based. In a few lines: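 Competition binding on membranes of CHO cells stably expressing human A1 receptor, resuspended in 50 mM Tris HCl pH 7.4. Incubation 120 min at 25 °C with 1 nM [3H]DPCPX, 50 µg protein per assay and at least six to eight test concentrations. CHA defined nonspecific binding. Bound ligand separated on glass-fibre filters and counted; n = 3-6.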
For orientation: In a radioligand displacement assay an active substance lowers the binding of a labelled ligand.

For assay [3], the target named is T3, Adenosine receptor A3 (Homo sapiens, UniProt P0DMS8).
T3 sequence (P0DMS8 whole entry): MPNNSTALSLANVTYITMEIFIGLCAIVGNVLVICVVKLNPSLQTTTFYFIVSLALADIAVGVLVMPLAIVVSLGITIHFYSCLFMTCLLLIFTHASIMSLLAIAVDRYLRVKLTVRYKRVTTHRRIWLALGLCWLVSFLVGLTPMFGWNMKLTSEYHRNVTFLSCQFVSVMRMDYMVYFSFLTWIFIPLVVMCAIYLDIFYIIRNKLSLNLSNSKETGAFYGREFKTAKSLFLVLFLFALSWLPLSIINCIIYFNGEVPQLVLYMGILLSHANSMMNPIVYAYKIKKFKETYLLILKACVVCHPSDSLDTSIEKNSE
Put plainly: Displacement of [3H]MRE3008-F20 from human Adenosine A3 receptor expressed in HEK cells; range 0.23-0.40. In kind it is cell-based, HEK293.

For assay [4], the target named is T4, Adenosine receptor A2a (Homo sapiens, UniProt P29274). Put plainly: Displacement of [3H]SCH-58,261 from human Adenosine A2A receptor expressed in HEK293 cells; range 122-187. It counts as cell-based.
T4 sequence (P29274 whole entry): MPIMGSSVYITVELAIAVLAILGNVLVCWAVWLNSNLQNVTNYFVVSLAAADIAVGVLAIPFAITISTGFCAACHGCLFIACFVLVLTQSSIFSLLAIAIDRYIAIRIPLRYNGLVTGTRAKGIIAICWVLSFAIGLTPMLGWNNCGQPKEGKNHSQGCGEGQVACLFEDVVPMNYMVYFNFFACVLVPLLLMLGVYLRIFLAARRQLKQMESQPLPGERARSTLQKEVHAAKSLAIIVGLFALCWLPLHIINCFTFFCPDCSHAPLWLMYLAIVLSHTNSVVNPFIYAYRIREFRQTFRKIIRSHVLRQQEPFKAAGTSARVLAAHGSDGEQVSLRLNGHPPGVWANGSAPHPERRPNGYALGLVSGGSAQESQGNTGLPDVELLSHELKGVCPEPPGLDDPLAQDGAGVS
Assay [5] concerns the target Adenosine receptors; A2b & A3 (Homo sapiens) (UniProt P29275+P0DMS8). The assay can be described thus: Selectivity ratio (h2B/hA3). It counts as protein assay.
In assay [6] the target is Adenosine receptors; A1 & A3 (Homo sapiens) (UniProt P30542+P0DMS8). Put plainly: Selectivity ratio (hA1/hA3). It counts as protein assay.
Assay [7] deals with T1, Adenosine receptor A2b. The assay can be described thus: Displacement of [3H]DPCPX from human Adenosine A2B receptor expressed in HEK293 cells; range 118-146. It counts as cell-based. In a few lines:
as §1

The target in assay [8] is T2, Adenosine receptor A1. Put plainly: Displacement of [3H]DPCPX from human Adenosine A1 receptor expressed in CHO cells; range 248-276. It counts as cell-based.
Assay [9] has as its target T4, Adenosine receptor A2a. The assay can be described thus: Displacement of [3H]SCH-58261 from human Adenosine A2A receptor expressed in HEK293 cells; range 23-40. In kind it is cell-based.
In assay [10] the target is T3, Adenosine receptor A3. The assay can be described thus: Displacement of [3H]MRE3008-F20 from human Adenosine A3 receptor expressed in HEK cells; range 0.11-0.18. In kind it is cell-based, HEK293.
Assay [11] has as its target T3, Adenosine receptor A3. The assay can be described thus: Inhibition of IB-MECA agonist-mediated cAMP production in membranes of CHO cells expressing human Adenosine A3 receptor. In kind it is functional, cell-based. The method in brief:
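Human A3-CHO membranes (in 50 mM Tris HCl, 10 mM MgCl2, 1 mM EDTA, pH 7.4) were preincubated for 10 min at 37 °C with 5 µM GTP, 0.5 mM Ro 20-1724 and 2.0 IU/mL adenosine deaminase. IB-MECA (100 nM) or antagonist was then added with 1 mM ATP and forskolin for 10 min. The reaction was stopped by 2 min boiling. cAMP was measured by [3H]cAMP competitive protein binding using beef adrenal binding protein, 150 min at 4 °C.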
In general terms: Changes in cAMP serve as a functional read-out for many G protein-coupled receptors.

The target in assay [12] is T3, Adenosine receptor A3. Put plainly: Displacement of [3H]MRE3008-F20 from human Adenosine A3 receptor expressed in HEK cells; range 0.13-0.20. It counts as cell-based, HEK293.
In assay [13] the target is T2, Adenosine receptor A1. Put plainly: biochemical.
The target in assay [14] is T1, Adenosine receptor A2b. The assay can be described thus: biochemical.
Assay [15] deals with T4, Adenosine receptor A2a. The assay can be described thus: biochemical.
The target in assay [16] is T2, Adenosine receptor A1. Put plainly: Displacement of [3H]DPCPX from human Adenosine A1 receptor expressed in CHO cells; range 525-691. In kind it is cell-based.
For assay [17], the target named is T1, Adenosine receptor A2b. The assay can be described thus: Displacement of [3H]DPCPX from human Adenosine A2B receptor expressed in HEK293 cells; range 89-116. In kind it is cell-based. In a few lines:
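Membranes from HEK-293 cells with human recombinant A2B receptor. Incubation 60 min at 25 °C in 50 mM Tris HCl, 10 mM MgCl2, 1 mM EDTA, 0.1 mM benzamidine, pH 7.4, with 2 IU/mL adenosine deaminase and 40 nM [3H]DPCPX. At least six to eight test concentrations. Nonspecific binding defined with NECA. n = 3-6.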

Assay [18] addresses T4, Adenosine receptor A2a. The assay can be described thus: Displacement of [3H]SCH-58261 from human Adenosine A2A receptor expressed in HEK293 cells; range 312-515. It counts as cell-based.
The target in assay [19] is T3, Adenosine receptor A3. The assay can be described thus: biochemical.

For orientation: Ki means a measure of affinity in units of concentration, obtained from inhibition or displacement. `CCn1cc2c(nc(NC(=O)Nc3ccccc3Cl)n3nc(-c4ccco4)nc23)n1`: the Ki at Adenosine receptor A2b [1] came out at 0.097 µM; at Adenosine receptor A1 [2], 0.348 µM; at Adenosine receptor A3 [3], 0.0003 µM; at Adenosine receptor A2a [4], 0.15 µM. The Ratio in [5] was 323; in assay [6], 1160.
Take `CCn1cc2c(nc(NC(=O)Nc3ccc(C)cc3)n3nc(-c4ccco4)nc23)n1`: the Ki on Adenosine receptor A2b [7] worked out at 0.132 µM; on Adenosine receptor A1 [8], 0.262 µM; on Adenosine receptor A2a [9], 0.03 µM; on Adenosine receptor A3 [10], 0.00014 µM. For the same molecule, the figures for the Ratio in [5] and in [6] were 943 and 1870, respectively.
One may read the IC50 as the midpoint of a concentration-inhibition curve. In the case of `Cn1cc2c(nc(NC(=O)Nc3ccccc3)n3nc(-c4ccco4)nc23)n1`, at Adenosine receptor A3 [11], the IC50 was determined as 0.002 µM. The inhibitory constant (Ki) on Adenosine receptor A3 [12] was found to be 0.00016 µM; at Adenosine receptor A1 [13], 0.594 µM; at Adenosine receptor A2b [14] it was 0.222 µM; on Adenosine receptor A2a [15], 0.381 µM. The Ratio in assay [5] stood at 1390; in [6] it was 3710.
Turning to `CCCCn1cc2c(nc(NC(=O)Cc3ccccc3)n3nc(-c4ccco4)nc23)n1`, the Ki on Adenosine receptor A1 [16] turned out to be 0.602 µM; on Adenosine receptor A2b [17], 0.101 µM; on Adenosine receptor A2a [18], 0.4 µM; at Adenosine receptor A3 [19] it was 0.00111 µM. The values for the Ratio in [5] and in [6] were 91 and 542, respectively.

(Values after ChEMBL document CHEMBL1136016, “Synthesis, biological activity, and molecular modeling investigation of new pyrazolo[4,3-e]-1,2,4-triazolo[1,5-c]pyrimidine derivatives as human A(3) adenosine receptor antagonists” (J Med Chem, 2002).)
